Rows were chosen to be rich in hits. Some 3.5% of all compounds tested hit in one or more screens of this group.
RGS4 act: RGS4 potentiators or activators, primary screen, cell-based, HEK293 M3R inducible RGS4, calcium flux | carbachol calcium flux Fluo4; active compounds read low | B-score at 10 µM | AID 463111, 2010 | hit rate 0.92% among 310,000;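 active = B-score of the integrated calcium signal more than 4 SD below the library mean, with starting fluorescence not abnormally high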;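 also: negative B-score means reduced calcium response which marks RGS4 activation or potentiation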
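System – HEK293 FlpIn-TREx cells, stable M3R, doxycycline-inducible RGS4 · Reagent – ECmax carbachol challenge · Times – compound preincubation 20 min at room temperature before agonist · Technique – Fluo4 fluorescence kinetic imaging of calcium · Measure – B score of integrated Fluo4 ratio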
MrgX1 PAM: positive allosteric modulators of MrgX1, primary screen, HEK293 cells, Fluo-4 calcium flux | Mas-related G-protein coupled receptor member X1 (Homo sapiens), Q96LB2 | FDSS; active compounds read high | B-score at 10 µM | hit rate 0.63% among 310,000 | AID 588675, 2011;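 active = plate-corrected calcium response at least 3 library SD above typical, normal starting fluorescence, not activating the receptor alone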;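 also: compound read alongside a low EC10 to EC30 dose of BAM8-22 agonist; peak minus trough fluorescence over baseline measured at the second addition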
Target sequence (Q96LB2 whole entry, looked up): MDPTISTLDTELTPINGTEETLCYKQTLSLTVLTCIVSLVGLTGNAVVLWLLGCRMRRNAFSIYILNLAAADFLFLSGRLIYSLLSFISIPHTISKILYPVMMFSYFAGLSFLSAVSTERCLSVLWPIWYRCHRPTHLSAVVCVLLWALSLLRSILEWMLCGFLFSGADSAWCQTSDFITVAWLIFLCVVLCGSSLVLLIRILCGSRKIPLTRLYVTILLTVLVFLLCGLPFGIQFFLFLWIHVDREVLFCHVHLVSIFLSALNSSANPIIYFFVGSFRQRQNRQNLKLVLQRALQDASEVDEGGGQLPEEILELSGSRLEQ
RGS4 block: RGS4 inhibitors, primary screen, cell-based, HEK293 M3R inducible RGS4, calcium flux. Fluo-4 calcium flux; active compounds read high; triggered by carbachol at its EC20. B-score at 10 µM. Regulator of G-protein signaling 4 (Homo sapiens), P49798. AID 463165, 2010. hit rate 0.45% among 310,000;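 active = B-score, a plate-corrected calcium signal, over three deviations above library mean, with baseline fluorescence within five deviations of library mean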;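 also: RGS4 expression induced by doxycycline in cells with stable M3 receptor; B-score is computed from the integrated fluorescence ratio over baseline after carbachol; higher B-score means a larger calcium signal and so more RGS4 inhibition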
Target sequence (P49798 whole entry, looked up): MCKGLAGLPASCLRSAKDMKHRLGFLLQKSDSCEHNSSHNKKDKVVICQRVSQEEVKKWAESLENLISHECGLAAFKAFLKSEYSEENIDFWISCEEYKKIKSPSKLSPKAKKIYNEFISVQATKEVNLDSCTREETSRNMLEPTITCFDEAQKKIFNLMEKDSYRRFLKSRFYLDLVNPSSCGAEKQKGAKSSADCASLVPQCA
MrgX1 ag: agonists of human MrgX1 receptor, primary screen, HEK293 cells, Fluo-4 calcium flux; Fluo-4 calcium fluorescence, agonist mode; active compounds read high; Mas-related G-protein coupled receptor member X1 (Homo sapiens), Q96LB2; hit rate 0.44% among 310,000; B-score at 10 µM; AID 588627, 2011;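 active = calcium response B-score plate-corrected fluorescence ratio at least 3 library SD, with starting fluorescence B-score inside 5 SD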
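Test system: HEK293 cells stably expressing human MrgX1 receptor; amount: 15,000 cells per well; doses: compound delivered in addition one of three; times: overnight plating before 1 h dye loading; detection: Fluo-4 NW calcium-flux fluorescence, kinetic read; read-out basis: B-scored fluorescence response ratio; controls: positive and negative controls per plate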
MrgX1 antag: antagonists of human MrgX1 receptor, primary screen, HEK293 cells, Fluo-4 calcium flux; Mas-related G-protein coupled receptor member X1 (Homo sapiens), Q96LB2; BAM8-22 antagonism; active compounds read low; B-score at 10 µM; hit rate 1.3% among 310,000;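 active = calcium-response B-score plate-corrected more than 3 library SD below zero, starting fluorescence within 5 deviations, no agonist response on first addition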;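 also: peak minus trough fluorescence over baseline after final BAM8-22 challenge near maximal dose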
* marks the source's active call; other numbers are inactive results.

What do the screens show for `CC(C)c1cc(C(=O)NNC(=S)NC2CCCCC2)cs1`?
RGS4 act: inactive; MrgX1 PAM: inactive; RGS4 block: inactive; MrgX1 ag: inactive; MrgX1 antag: inactive

How did COc1ccc2c(/C=N/Nc3ccc(C(=O)O)cc3)c[nH]c2c1 do in these assays?
RGS4 act: inactive; MrgX1 PAM: inactive; RGS4 block: inactive; MrgX1 ag: 32*; MrgX1 antag: inactive

What do the screens show for `O=C(NNS(=O)(=O)c1ccc2ccccc2c1)C1CCN(Cc2ccccc2)CC1`?
RGS4 act: inactive; MrgX1 PAM: inactive; RGS4 block: inactive; MrgX1 ag: inactive; MrgX1 antag: inactive

What do the screens show for `Cc1ccc(C(=O)NC2CCCc3ccccc32)cc1[N+](=O)[O-]` (configuration not stated)?
RGS4 act: inactive; MrgX1 PAM: inactive; RGS4 block: inactive; MrgX1 ag: inactive; MrgX1 antag: inactive

Results for COc1ccc(/C=N/N(C)C2=NCCN2)c(OC)c1OC ?
RGS4 act: inactive; MrgX1 PAM: inactive; RGS4 block: inactive; MrgX1 ag: inactive; MrgX1 antag: inactive

How did COc1ccc(-n2ncc3c2CC(C)(C)CC3NC(=O)c2ccnn2C)cc1 (configuration not stated) do in these assays?
RGS4 act: inactive; MrgX1 PAM: inactive; RGS4 block: inactive; MrgX1 ag: inactive; MrgX1 antag: inactive

How did CC(C)N1CCN(Cc2ccc(OCc3ccccc3)cc2)CC1CCO (configuration not stated) do in these assays?
RGS4 act: -7*; MrgX1 PAM: inactive; RGS4 block: inactive; MrgX1 ag: inactive; MrgX1 antag: inactive

What do the screens show for `COc1ccc(/C=c2\s/c(=C/C(=O)c3ccc(C)cc3)[nH]c2=O)cc1OC`?
RGS4 act: inactive; MrgX1 PAM: inactive; RGS4 block: inactive; MrgX1 ag: 29*; MrgX1 antag: inactive

Results for COc1ccc(OCCn2cc(/C=N/NC(=O)c3ccncc3)c3ccccc32)cc1 ?
RGS4 act: inactive; MrgX1 PAM: 7.2*; RGS4 block: inactive; MrgX1 ag: inactive; MrgX1 antag: inactive

What do the screens show for `COc1cc(N=c2ssnc2Cl)cc(OC)c1OC`?
RGS4 act: inactive; MrgX1 PAM: inactive; RGS4 block: inactive; MrgX1 ag: 32*; MrgX1 antag: inactive

How did COC(=O)c1ccc(-c2noc(CN(Cc3nccn3C)C(C)C)n2)cc1 do in these assays?
RGS4 act: -7.5*; MrgX1 PAM: inactive; RGS4 block: inactive; MrgX1 ag: inactive; MrgX1 antag: inactive

How did CC(=O)c1nn(-c2ccc(Cl)cc2)c(=O)[nH]c1=O do in these assays?
RGS4 act: inactive; MrgX1 PAM: inactive; RGS4 block: inactive; MrgX1 ag: inactive; MrgX1 antag: inactive

How did O=C(CN1CCCCCC1)Nc1ccccc1Oc1ccccc1 do in these assays?
RGS4 act: -7.2*; MrgX1 PAM: inactive; RGS4 block: inactive; MrgX1 ag: inactive; MrgX1 antag: inactive

Results for COc1ccccc1OC(C)C(=O)Nc1nc(-c2ccc(S(=O)(=O)N3CCOCC3)cc2)cs1 (configuration not stated) ?
RGS4 act: inactive; MrgX1 PAM: inactive; RGS4 block: inactive; MrgX1 ag: inactive; MrgX1 antag: inactive

How did CC(/C=C1\NC(=S)NC1=O)=C\c1ccccc1 do in these assays?
RGS4 act: inactive; MrgX1 PAM: inactive; RGS4 block: inactive; MrgX1 ag: inactive; MrgX1 antag: -5.1*

How did Cc1ccc([N+](=O)[O-])cc1NC(=O)CSc1nnc(C)n1CC1CCCO1 (configuration not stated) do in these assays?
RGS4 act: inactive; MrgX1 PAM: inactive; RGS4 block: inactive; MrgX1 ag: inactive; MrgX1 antag: inactive

Results for Fc1ccc(Br)cc1C1C=C(c2ccc(Br)cc2)Nc2ncnn21 (configuration not stated) ?
RGS4 act: inactive; MrgX1 PAM: inactive; RGS4 block: inactive; MrgX1 ag: inactive; MrgX1 antag: inactive

Results for COc1ccc2nc(C)cc(N/N=C/c3cccc(OC)c3O)c2c1 ?
RGS4 act: -11*; MrgX1 PAM: inactive; RGS4 block: inactive; MrgX1 ag: inactive; MrgX1 antag: inactive

How did Cc1nc(N2CCCCC2)c2c(C)c(C(=O)Nc3ccc4c(c3)OCCO4)sc2n1 do in these assays?
RGS4 act: -7*; MrgX1 PAM: inactive; RGS4 block: inactive; MrgX1 ag: inactive; MrgX1 antag: inactive

What do the screens show for `Cc1oc(-c2ccccc2Cl)nc1CN1CCCCC1c1cccnc1` (configuration not stated)?
RGS4 act: inactive; MrgX1 PAM: inactive; RGS4 block: inactive; MrgX1 ag: 41*; MrgX1 antag: inactive

Results for CC(C)CN(C(=O)COC(=O)c1cccn1C)c1c(N)n(Cc2ccccc2)c(=O)[nH]c1=O ?
RGS4 act: inactive; MrgX1 PAM: inactive; RGS4 block: inactive; MrgX1 ag: inactive; MrgX1 antag: inactive

How did CCCOc1ccc(CSC(=N)N)cc1C(=O)OC do in these assays?
RGS4 act: inactive; MrgX1 PAM: inactive; RGS4 block: inactive; MrgX1 ag: inactive; MrgX1 antag: inactive

What do the screens show for `O=[N+]([O-])c1ccc(N=Cc2ccc(Br)c([N+](=O)[O-])c2)cc1`?
RGS4 act: inactive; MrgX1 PAM: inactive; RGS4 block: inactive; MrgX1 ag: 34*; MrgX1 antag: inactive

Results for Cn1c(=O)c([N+](=O)[O-])c(N2CCN(Cc3ccc4c(c3)OCO4)CC2)c2ccccc21 ?
RGS4 act: -7.3*; MrgX1 PAM: inactive; RGS4 block: inactive; MrgX1 ag: inactive; MrgX1 antag: inactive

What do the screens show for `COC(=O)C1NN=C(C(=O)c2ccc(Cl)cc2)C1c1ccc(OC)cc1` (configuration not stated)?
RGS4 act: inactive; MrgX1 PAM: inactive; RGS4 block: inactive; MrgX1 ag: inactive; MrgX1 antag: inactive

What do the screens show for `CCCCN(CC)CCCNC(=O)c1cc2c(=O)n(C)c3ccccc3c2n1C`?
RGS4 act: inactive; MrgX1 PAM: inactive; RGS4 block: inactive; MrgX1 ag: inactive; MrgX1 antag: -5.5*

What do the screens show for `Cc1cccc(-n2nc3c(c2NC(=O)c2ccc4c(c2)OCO4)CS(=O)(=O)C3)c1C`?
RGS4 act: inactive; MrgX1 PAM: inactive; RGS4 block: inactive; MrgX1 ag: inactive; MrgX1 antag: inactive

Results for CC(C)NC(=O)c1sc(=S)n2c1[nH]c(=O)c1ccc(C(=O)NCCc3ccc(Cl)cc3)cc12 ?
RGS4 act: -8.2*; MrgX1 PAM: inactive; RGS4 block: inactive; MrgX1 ag: inactive; MrgX1 antag: -5.9*

What do the screens show for `Cc1cccc(N=Nc2c(N)n[nH]c2-c2ccc(Cl)cc2)c1`?
RGS4 act: inactive; MrgX1 PAM: inactive; RGS4 block: inactive; MrgX1 ag: inactive; MrgX1 antag: inactive
